CDK5 p35 inh – blocks human CDK5/p35 kinase activity. inhibition, % at 10 µM. Recombinant CDK5/p35, ADP-Glo luminescence, 60 min. AID 488839. Q00535+Q15078. actives 0.01% (n = 330,000);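 active means highest replicate inhibition of at least 50% and at least 75% of replicates reaching 50%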;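 further: plate controls were DMSO neutral control for no effect and GW8510 at 10 µM for full effect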
CAL PDZ FP-1 – blocks peptide binding to the human CAL PDZ domain; inhibition, % at 24.9 µM; Q9HD26; purified CAL PDZ, TMR-peptide fluorescence polarization, 1 h; AID 602252; actives 0.92% (n = 300,000);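 active means mean inhibition of at least 30% with at least half of replicates also reaching 30%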;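 further: 0% = DMSO neutral control and 100% = excess unlabeled competitor peptide PRC23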
Dyrk1A ADPGlo – blocks rat Dyrk1A kinase activity; inhibition, % at 12.5 µM; actives 0.43% (n = 310,000); ADP-Glo luminescence, NFATc1 peptide; in the data active means inhibition above about 50%;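 further: plate controls were vehicle with enzyme for no effect and no enzyme for full effect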
CAL PDZ FP-2 – blocks peptide binding to human CAL PDZ domain; Q9HD26; inhibition, % at 20 µM; purified CAL PDZ, TMR-peptide fluorescence polarization, 1 h; actives 0.02% (n = 330,000); AID 504414;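 active means highest replicate inhibition of at least 40%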;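 further: plate controls were DMSO neutral control wells for no effect and unlabeled competitor peptide control wells for full effect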
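Assay system – tagged CAL PDZ protein CerCALP, purified · Timing – 1 h at RT · Compound – single point, 20 µM · Measured by – fluorescence polarization from S- and P-plane intensities, G-factor corrected · Evaluation – inhibition from polarization loss · Probe or stimulus – TMR reporter peptide T*-PRC34 · Buffer or medium – pH 7.4 phosphate-saline buffer, reducing agent, detergent, IgG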
Rtt109 HAT inh – inhibitors of Candida albicans Rtt109/Vps75 histone acetyltransferase | Q5AAJ8 | purified Rtt109/Vps75, ThioGlo CoA-SH fluorescence, 4 h | inhibition, % at 34.9 µM | actives 0.16% (n = 330,000);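 active means inhibition of at least 50% in every replicate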
Target sequence (Q5AAJ8 whole entry, looked up): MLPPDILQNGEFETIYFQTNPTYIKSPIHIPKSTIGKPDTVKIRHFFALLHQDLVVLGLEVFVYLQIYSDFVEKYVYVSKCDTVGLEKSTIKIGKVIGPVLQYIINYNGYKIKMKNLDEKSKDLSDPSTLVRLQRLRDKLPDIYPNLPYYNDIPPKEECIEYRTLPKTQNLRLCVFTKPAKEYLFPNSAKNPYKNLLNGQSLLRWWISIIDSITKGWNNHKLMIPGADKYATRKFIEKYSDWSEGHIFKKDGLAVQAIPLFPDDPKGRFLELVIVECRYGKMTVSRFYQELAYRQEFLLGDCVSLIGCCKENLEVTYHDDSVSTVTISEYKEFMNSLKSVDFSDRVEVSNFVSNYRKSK
dFosB act-1 – enhances mouse delta FosB homodimer DNA binding; P13346; purified delta FosB, TAMRA-CDK5 oligo fluorescence polarization; percent of positive-control signal above neutral wells; activation, % at 25 µM; actives 0.99% (n = 340,000); AID 493131;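 active means mean activation above about 17%, with every replicate also reaching it, limit read from the data, passing the limit was not always enough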
Target sequence (P13346 whole entry, looked up): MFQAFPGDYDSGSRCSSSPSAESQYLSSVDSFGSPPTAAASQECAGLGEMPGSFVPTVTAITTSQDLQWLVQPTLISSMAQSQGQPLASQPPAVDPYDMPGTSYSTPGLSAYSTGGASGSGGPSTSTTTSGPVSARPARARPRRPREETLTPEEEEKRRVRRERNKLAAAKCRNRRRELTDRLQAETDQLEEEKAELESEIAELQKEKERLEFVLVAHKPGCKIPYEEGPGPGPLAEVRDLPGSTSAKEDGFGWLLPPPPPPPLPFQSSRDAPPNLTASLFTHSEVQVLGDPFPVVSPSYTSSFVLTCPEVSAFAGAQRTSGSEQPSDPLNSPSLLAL
dFosB act-2 – delta FosB (mouse) homodimer activation; shares compounds with dFosB act-1; purified delta FosB, TAMRA-CDK5 oligo fluorescence polarization; normalised: neutral wells 0, positive control 100; activation, % at 24.9 µM; 2,400 tested, under 10 active;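 active means highest replicate activation at or above 34% and every replicate reaching that threshold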;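 further: higher polarization means more probe DNA bound by delta FosB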
Dyrk1A artifact – counter-screen for Dyrk1A inhibitors: ADP-Glo luciferase artifacts. shares compounds with Dyrk1A ADPGlo. ADP-Glo luciferase artifact assay, no Dyrk1A, luminescence. AC50, µM (series often up to 12 µM), for inactives: at the highest dose activity change, negative = inhibition. 1,300 tested, under 10 active. AID 588348;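 active means fitted half-maximal dose AC50 no more than ten times the top valid tested dose, with luminescence dropping as dose rises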
* = called active by the depositor. Only some compounds are listed: those with a hit (about 2.2% of all), similar ones and a draw of the others.

Results for O=C(Nc1cccnc1)c1scc2c1OCCO2 ?
CDK5 p35 inh: 4.6; CAL PDZ FP-1: -0.9; Dyrk1A ADPGlo: 52.0*; CAL PDZ FP-2: -0.2; Rtt109 HAT inh: -14.0; dFosB act-1: -2.3; Dyrk1A artifact: 10.1%

How did COc1cc(C2C(=O)c3ccccc3C2=O)ccc1O do in these assays?
CDK5 p35 inh: 2.9; CAL PDZ FP-1: -1.8; Dyrk1A ADPGlo: 69.3*; CAL PDZ FP-2: 0.6; Rtt109 HAT inh: 1.2; dFosB act-1: -6.2; Dyrk1A artifact: 8.9%

What do the screens show for `Cn1c(-c2ccccc2)c(C=O)c2ccccc21`?
CDK5 p35 inh: -0.8; CAL PDZ FP-1: -0.3; Dyrk1A ADPGlo: 77.5*; CAL PDZ FP-2: -4.8; Rtt109 HAT inh: -10.0; dFosB act-1: -9.8; Dyrk1A artifact: 6.8%

What do the screens show for `O=C(COc1ccccc1C(=O)c1cnn(-c2ccccc2)c1)Nc1ccccc1`?
CDK5 p35 inh: -0.8; CAL PDZ FP-1: -3.9; Dyrk1A ADPGlo: 6.8; CAL PDZ FP-2: -3.0; dFosB act-1: -2.8

How did COC(=O)c1ccc(N(C(=O)c2ccco2)C(C(=O)NC2CCCC2)c2ccco2)cc1 (stereo not given) do in these assays?
CDK5 p35 inh: -4.0; CAL PDZ FP-1: 1.1; Dyrk1A ADPGlo: -2.6; CAL PDZ FP-2: -2.8; Rtt109 HAT inh: 3.1; dFosB act-1: -14.0

Results for O=C(Nc1cccc(-c2cn3cccnc3n2)c1)c1ccc(Br)o1 ?
CDK5 p35 inh: -1.6; CAL PDZ FP-1: -14.4; Dyrk1A ADPGlo: 51.0*; CAL PDZ FP-2: -4.3; Rtt109 HAT inh: -13.5; dFosB act-1: 18.8*; dFosB act-2: 6.5; Dyrk1A artifact: 10.1%

What do the screens show for `COc1ccc(-c2ccc(=O)n(Cc3cccc([N+](=O)[O-])c3)n2)cc1`?
CDK5 p35 inh: -2.5; CAL PDZ FP-1: -0.8; Dyrk1A ADPGlo: 64.0*; CAL PDZ FP-2: -2.2; Rtt109 HAT inh: 3.5; dFosB act-1: -14.8; Dyrk1A artifact: 7.5%

Results for COc1ccccc1OCC(=O)Nc1cc(C(F)(F)F)ccc1-n1cncn1 ?
CDK5 p35 inh: -2.9; Dyrk1A ADPGlo: 6.8; CAL PDZ FP-2: -1.4; Rtt109 HAT inh: -14.9; dFosB act-1: -5.7

What do the screens show for `O=C(NC(Cc1ccccc1)C(=O)O)/C(=C\c1ccc(F)cc1)NC(=O)c1ccco1` (stereo not given)?
CDK5 p35 inh: -0.2; CAL PDZ FP-1: -7.5; Dyrk1A ADPGlo: -5.5; CAL PDZ FP-2: 0.5; Rtt109 HAT inh: -0.9; dFosB act-1: -7.4

How did Oc1ccc(-c2nccc(-c3cccs3)n2)cc1 do in these assays?
CDK5 p35 inh: 1.8; CAL PDZ FP-1: -6.4; Dyrk1A ADPGlo: 61.2*; CAL PDZ FP-2: -3.0; Rtt109 HAT inh: 15.1; dFosB act-1: -16.8; Dyrk1A artifact: 4.7%

Results for O=C(NC1CCCCC1)c1cc(S(=O)(=O)N2CCN(c3ccccc3)CC2)ccc1Cl ?
CDK5 p35 inh: 2.0; CAL PDZ FP-1: -2.2; Dyrk1A ADPGlo: -4.0; CAL PDZ FP-2: -1.0; Rtt109 HAT inh: -8.8; dFosB act-1: 3.2

What do the screens show for `COc1cc2c(ccc3cc(OC)c(OC)c(O)c32)cc1O`?
CDK5 p35 inh: 80.6*; CAL PDZ FP-1: -1.5; Dyrk1A ADPGlo: 93.6*; CAL PDZ FP-2: 1.4; Rtt109 HAT inh: 6.1; dFosB act-1: -14.8; Dyrk1A artifact: 6.0%

How did CC(=O)c1cccc(CN2CCCC(CCC(=O)NCc3ccc(F)c(F)c3)C2)c1 (stereo not given) do in these assays?
CDK5 p35 inh: -1.2; CAL PDZ FP-1: -3.5; Dyrk1A ADPGlo: 4.3; CAL PDZ FP-2: -1.7; Rtt109 HAT inh: -3.2; dFosB act-1: 4.1

Results for CC(=O)/C(N=Nc1cccc(C(F)(F)F)c1)=C(\C)O ?
CDK5 p35 inh: 0.9; CAL PDZ FP-1: -9.2; Dyrk1A ADPGlo: -3.7; CAL PDZ FP-2: -1.2; Rtt109 HAT inh: -1.6; dFosB act-1: -9.5

How did Cc1ccc(C(=O)/C=C/c2ccco2)c(O)c1 do in these assays?
CDK5 p35 inh: -0.6; CAL PDZ FP-1: -0.1; Dyrk1A ADPGlo: -7.6; CAL PDZ FP-2: -0.5; Rtt109 HAT inh: 2.2; dFosB act-1: -9.8

What do the screens show for `CC(=O)c1nc2ccccc2n1S(=O)(=O)c1ccc(Cl)cc1`?
CDK5 p35 inh: 0.1; Dyrk1A ADPGlo: 83.2*; CAL PDZ FP-2: -0.7; Rtt109 HAT inh: -9.0; dFosB act-1: 2.7; Dyrk1A artifact: 6.6%

How did O=C(Nc1nc2c(F)cc(F)cc2s1)c1ccc([N+](=O)[O-])o1 do in these assays?
CDK5 p35 inh: 0.8; Dyrk1A ADPGlo: -3.1; CAL PDZ FP-2: -1.7; Rtt109 HAT inh: -2.5; dFosB act-1: -2.2

What do the screens show for `OCC[C@@H]1C[C@H](O)[C@@H](O)[C@@]2(CCc3ccccc3CO2)O1`?
CDK5 p35 inh: 1.6; CAL PDZ FP-1: -1.1; Dyrk1A ADPGlo: 51.8*; CAL PDZ FP-2: -1.4; Rtt109 HAT inh: 8.1; dFosB act-1: 5.8; Dyrk1A artifact: 7.1%

How did Cc1ccc(CN2CCN(c3ncccn3)CC2)o1 do in these assays?
CDK5 p35 inh: -0.3; CAL PDZ FP-1: -1.0; Dyrk1A ADPGlo: 56.4*; CAL PDZ FP-2: -2.4; Rtt109 HAT inh: 7.1; dFosB act-1: -6.8; Dyrk1A artifact: 6.9%

Results for CN(C)/C=N/c1nc(-c2ccc3c(c2)OCO3)cs1 ?
CDK5 p35 inh: 0.2; CAL PDZ FP-1: 0.1; Dyrk1A ADPGlo: 76.8*; CAL PDZ FP-2: -2.6; dFosB act-1: -0.1; Dyrk1A artifact: 6.4%

Results for CN(C)/C=N/c1nc(-c2ccc3ccccc3c2)cs1 ?
CDK5 p35 inh: -0.2; CAL PDZ FP-1: 1.8; Dyrk1A ADPGlo: -3.7; CAL PDZ FP-2: -0.4; Rtt109 HAT inh: -1.2; dFosB act-1: -7.0

Results for O=c1c2c(O)cc(O)cc2oc2c(O)ccc(O[C@H]3O[C@@H](CO)[C@H](O)[C@@H](O)[C@@H]3O)c12 ?
CDK5 p35 inh: 0.6; CAL PDZ FP-1: -3.8; Dyrk1A ADPGlo: 73.0*; CAL PDZ FP-2: -1.1; Rtt109 HAT inh: -3.5; dFosB act-1: 17.2*; dFosB act-2: -1.3; Dyrk1A artifact: 9.4%

How did CCCNC(=S)N1CCN(C(c2ccccc2)c2ccccc2)CC1 do in these assays?
CDK5 p35 inh: 0.3; CAL PDZ FP-1: 0.7; Dyrk1A ADPGlo: -3.5; CAL PDZ FP-2: -0.6; Rtt109 HAT inh: 4.7; dFosB act-1: 12.6

What do the screens show for `O=C(CN1CCN(c2cccc(Cl)c2)CC1)NC1CCCc2ccccc21` (stereo not given)?
CDK5 p35 inh: 0.6; CAL PDZ FP-1: -0.7; Dyrk1A ADPGlo: -0.6; CAL PDZ FP-2: -0.3; Rtt109 HAT inh: -0.9; dFosB act-1: -13.4

How did N#C/C(=C/c1ccc(O)c([N+](=O)[O-])c1)C(=O)Nc1ccccc1 do in these assays?
CDK5 p35 inh: 1.1; CAL PDZ FP-1: 4.1; Dyrk1A ADPGlo: 81.0*; CAL PDZ FP-2: -1.0; Rtt109 HAT inh: 22.2; dFosB act-1: -3.2; Dyrk1A artifact: 9.1%

Assay outcomes (PubChem)
